From ChEMBL document CHEMBL1681716, “Novel dihydrothieno[2,3-e]indazole derivatives as IκB kinase inhibitors” (Bioorg Med Chem Lett, 2011)

Key:
THP-1 = assay: Antiinflammatory activity in human THP1 cells assessed as inhibition of LPS-induced TNF-alpha production after 6 hrs by ELISA; conditions: THP-1, 6 h
[1] = target: T1, Inhibitor of nuclear factor kappa-B kinase subunit beta (Homo sapiens, UniProt O14920); assay: Inhibition of human IKK-beta by substrate phosphorylation assay
T1 sequence (O14920 whole entry): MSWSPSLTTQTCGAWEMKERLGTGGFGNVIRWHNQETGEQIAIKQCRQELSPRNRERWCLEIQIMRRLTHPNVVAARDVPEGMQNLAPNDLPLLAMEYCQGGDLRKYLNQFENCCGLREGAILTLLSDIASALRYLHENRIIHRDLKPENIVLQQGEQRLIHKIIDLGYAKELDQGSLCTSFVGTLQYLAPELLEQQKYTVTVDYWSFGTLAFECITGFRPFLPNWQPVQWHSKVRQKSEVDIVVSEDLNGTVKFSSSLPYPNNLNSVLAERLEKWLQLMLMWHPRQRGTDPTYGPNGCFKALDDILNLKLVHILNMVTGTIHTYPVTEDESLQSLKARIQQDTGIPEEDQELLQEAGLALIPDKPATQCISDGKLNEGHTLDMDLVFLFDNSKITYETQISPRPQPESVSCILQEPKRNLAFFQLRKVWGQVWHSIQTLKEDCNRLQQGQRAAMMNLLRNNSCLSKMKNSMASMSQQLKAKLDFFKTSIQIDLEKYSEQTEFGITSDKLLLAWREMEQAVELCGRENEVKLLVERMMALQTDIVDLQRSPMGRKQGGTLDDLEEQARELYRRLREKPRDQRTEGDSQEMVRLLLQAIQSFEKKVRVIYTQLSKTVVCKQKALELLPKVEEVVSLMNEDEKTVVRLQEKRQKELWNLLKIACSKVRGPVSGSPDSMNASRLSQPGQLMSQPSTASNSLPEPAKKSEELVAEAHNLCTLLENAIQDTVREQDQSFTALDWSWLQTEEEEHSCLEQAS
How it was run: (§1)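 Human IKK-α or IKK-β was tested on a biotinylated 21-residue IκBα peptide captured on avidin-coated plates and blocked with 3% BSA. Enzyme in 25 mM Tris pH 7.4, 2 mM DTT and 0.01% Tween 20 was preincubated with compound (1% DMSO) for 10 min at 25 °C. An ATP/MgCl₂ solution started the reaction, which ran 60 min at 25 °C. Phospho-IκBα was detected with a mouse monoclonal antibody, then HRP anti-mouse IgG and TMB.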

[2] = target: T2, Inhibitor of nuclear factor kappa-B kinase subunit alpha (Homo sapiens, UniProt O15111); assay: Inhibition of human IKK-alpha by substrate phosphorylation assay
T2 sequence (O15111 whole entry): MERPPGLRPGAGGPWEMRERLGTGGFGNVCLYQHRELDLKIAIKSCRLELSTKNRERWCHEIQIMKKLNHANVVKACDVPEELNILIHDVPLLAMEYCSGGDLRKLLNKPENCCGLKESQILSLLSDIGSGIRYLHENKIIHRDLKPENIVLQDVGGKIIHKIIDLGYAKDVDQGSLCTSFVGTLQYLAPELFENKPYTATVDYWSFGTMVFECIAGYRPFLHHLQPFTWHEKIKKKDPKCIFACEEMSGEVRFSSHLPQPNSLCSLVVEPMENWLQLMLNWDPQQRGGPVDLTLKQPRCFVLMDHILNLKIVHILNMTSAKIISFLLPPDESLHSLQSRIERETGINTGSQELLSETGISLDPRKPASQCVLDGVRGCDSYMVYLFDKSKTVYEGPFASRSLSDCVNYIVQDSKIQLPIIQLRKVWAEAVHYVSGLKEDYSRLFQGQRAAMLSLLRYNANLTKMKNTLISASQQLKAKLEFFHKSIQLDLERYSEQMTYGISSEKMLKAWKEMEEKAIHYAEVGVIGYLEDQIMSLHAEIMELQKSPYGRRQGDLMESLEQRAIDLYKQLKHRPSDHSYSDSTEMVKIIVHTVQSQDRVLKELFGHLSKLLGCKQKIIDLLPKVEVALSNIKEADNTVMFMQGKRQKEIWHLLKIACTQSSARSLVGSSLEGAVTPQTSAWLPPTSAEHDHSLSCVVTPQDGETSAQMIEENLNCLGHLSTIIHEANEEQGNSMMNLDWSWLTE
How it was run: as §1

Mus musculus = assay: Antiinflammatory activity in po dosed DBA/2 mouse assessed as inhibition of LPS-stimulated plasma TNFalpha production pretreated 60 mins before LPS challenge measured after 90 mins by ELISA; format: functional, organism-based
How it was run: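 Female DBA/2 mice were given compound by oral gavage at 3 and 10 mg/kg. After 60 min, LPS in 0.2 mL saline was injected i.p. Plasma TNF-α was measured by ELISA 90 min after the LPS challenge.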

| SMILES | IC50 (THP-1) [µM] | IC50 [1] [nM] | IC50 [2] [µM] | inhibition (Mus musculus) |
| --- | --- | --- | --- | --- |
| NC(=O)Nc1sc2c(c1C(N)=O)CCc1nn(C3CCCN(Cc4cc(F)c(F)cc4F)C3)cc1-2 (stereo unspecified) | 0.3 | 3100 |  |  |
| CCCCn1cc2c(n1)CCc1c-2sc(NC(N)=O)c1C(N)=O | 4 | 2700 |  |  |
| CN(C)CCn1cc2c(n1)CCc1c-2sc(NC(N)=O)c1C(N)=O |  | 8800 |  |  |
| CCCn1ncc2c1CCc1c-2sc(NC(N)=O)c1C(N)=O | 42 | 2200 |  |  |
| NC(=O)Nc1sc2c(c1C(N)=O)CCc1nn(C3CCCN(Cc4ccc(Cl)cc4)C3)cc1-2 (stereo unspecified) | 0.6 | 2500 | > 100 |  |
| COc1ccc(CN2CCCC(n3cc4c(n3)CCc3c-4sc(NC(N)=O)c3C(N)=O)C2)c(F)c1 (stereo unspecified) | 3.8 | 1900 | > 100 |  |
| NC(=O)Nc1sc2c(c1C(N)=O)CCc1nn(C3CCN(Cc4ccccc4)CC3)cc1-2 | 1.2 | 4800 |  |  |
| NC(=O)Nc1sc2c(c1C(N)=O)CCc1c-2cnn1Cc1ccc(F)cc1 | 12 | 200 |  |  |
| NC(=O)Nc1sc2c(c1C(N)=O)CCc1nn(C3CCCN(Cc4ccc(F)cc4F)C3)cc1-2 (stereo unspecified) | 0.8 | 1700 | > 100 | Dose-dependent effect |
| CCCCCCn1cc2c(n1)CCc1c-2sc(NC(N)=O)c1C(N)=O |  | 8400 |  |  |
| NC(=O)Nc1sc2c(c1C(N)=O)CCc1nn(C3CCCN(Cc4ccccc4)C3)cc1-2 (racemic) | 0.5 | 2200 | > 100 |  |
| NC(=O)Nc1sc2c(c1C(N)=O)CCc1nn(Cc3ccc(F)cc3)cc1-2 | 2.5 | 900 |  |  |
| NC(=O)Nc1sc2c(c1C(N)=O)CCc1nn(C3CCCN(Cc4ccc(Cl)cc4F)C3)cc1-2 (stereo unspecified) | 4.4 | 500 | 41 |  |
| NC(=O)Nc1sc2c(c1C(N)=O)CCc1nn(C3CCCN(Cc4ccc(O)cc4F)C3)cc1-2 (stereo unspecified) | 0.7 | 900 |  |  |
| NC(=O)Nc1sc2c(c1C(N)=O)CCc1nn(C3CCCN(Cc4ccc(N)cc4F)C3)cc1-2 (stereo unspecified) | 0.5 | 500 | 9 |  |
| CC(=O)Nc1ccc(CN2CCCC(n3cc4c(n3)CCc3c-4sc(NC(N)=O)c3C(N)=O)C2)c(F)c1 (stereo unspecified) |  | > 10000 |  |  |
| COCCn1cc2c(n1)CCc1c-2sc(NC(N)=O)c1C(N)=O |  | 11000 |  |  |
| NC(=O)Nc1sc2c(c1C(N)=O)CCc1nn(Cc3ccccn3)cc1-2 | > 30 | 4500 |  |  |
| NC(=O)Nc1sc2c(c1C(N)=O)CCc1nn(C3CN(Cc4ccccc4)C3)cc1-2 | 2.5 | 7100 |  |  |
| NC(=O)Nc1sc2c(c1C(N)=O)CCc1nn(Cc3ccccc3)cc1-2 | 5.6 | 4200 |  |  |
| NC(=O)Nc1sc2c(c1C(N)=O)CCc1nn(C3CCCCN(Cc4ccccc4)C3)cc1-2 (racemic) |  | > 10000 |  |  |
| CC(C)n1cc2c(n1)CCc1c-2sc(NC(N)=O)c1C(N)=O | 4.6 | 2300 |  |  |
| CN(CCn1cc2c(n1)CCc1c-2sc(NC(N)=O)c1C(N)=O)Cc1ccccc1 | 5.1 | 4600 |  |  |
| NC(=O)Nc1sc2c(c1C(N)=O)CCc1nn(Cc3cccnc3)cc1-2 | 24 | 4800 |  |  |
| NC(=O)Nc1sc2c(c1C(N)=O)CCc1nn(Cc3ccncc3)cc1-2 | 9 | 2300 |  |  |
| CCCn1cc2c(n1)CCc1c-2sc(NC(N)=O)c1C(N)=O | 5.2 | 2900 |  |  |
| NC(=O)Nc1sc2c(c1C(N)=O)CCc1nn(C3CCN(Cc4ccccc4)C3)cc1-2 (racemic) | 1.7 | 3000 |  |  |
